Experimental data: ChEMBL document CHEMBL1125322, “Stabilization of the N-terminal residues of luteinizing hormone-releasing hormone agonists and the effect on pharmacokinetics” (J Med Chem, 1992)
Square brackets hold non-standard residues; d marks the D form. Peptide text beside a SMILES is read from it. 1Nal = N[C@@H](Cc1cccc2ccccc12)C(=O)O; NMeF = CN[C@@H](Cc1ccccc1)C(=O)O; pGlu = O=C1CC[C@@H](C(=O)O)N1; NMeS = CN[C@@H](CO)C(=O)O

Experiments:
[1] = Compound was tested in vivo for clearance after iv administration in the rat; type: ADME, organism-based
Procedure, shortened: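 Rats received each compound as an iv bolus. Serum levels were measured by RIA using an antibody recognizing the C-terminal Leu-Arg-ProNHEt; one analogue was measured with an anti-[D-Lys6]LHRH antibody instead. Whole-body clearance was calculated as dose divided by the area under the concentration–time curve and expressed in mL/min per kg.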

[2] = Compound was tested in vitro for lumenal concentration in the rat jejunal sac to decrease by 50%.; type: ADME
Procedure, shortened: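 Peptides were incubated at 37 °C inside short closed segments of rat jejunum in oxygenated Ringer's buffer, pH 6.8. At set times, segments were removed from the bath and the lumenal contents were assayed for peptide by HPLC. T1/2 is the time, in min, for the lumenal concentration to fall by 50%.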

[3] = Compound was tested in vitro for chymotrypsin degradation; type: ADME
Procedure, shortened: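 Each peptide was mixed with chymotrypsin in 30 mM sodium phosphate/100 mM NaCl, pH 6.9 (enzyme at 5 µg/mL in the buffer before mixing, prewarmed to 37 °C) and incubated at 37 °C. Aliquots were taken at set intervals from 0.083 min up to 60 min and quenched in 3:7 acetonitrile/water. Degradation was followed chromatographically, and the half-life is given in min.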

Structure (SMILES)	clearance [1]	half-life [2]	half-life [3]
CCNC(=O)[C@@H]1CCCN1C(=O)[C@H](CCCN=C(N)N)NC(=O)[C@H](CC(C)C)NC(=O)[C@@H](Cc1c[nH]c2ccccc12)NC(=O)[C@H](Cc1ccc(O)cc1)NC(=O)[C@H](CO)N(C)C(=O)[C@H](Cc1c[nH]c2ccccc12)NC(=O)[C@H](Cc1cnc[nH]1)NC(=O)[C@@H]1CCC(=O)N1		39.1 min	
CCNC(=O)[C@@H]1CCCN1C(=O)[C@H](CCCN=C(N)N)NC(=O)[C@H](CC(C)C)NC(=O)[C@@H](CC(C)C)NC(=O)[C@H](Cc1ccc(O)cc1)NC(=O)[C@H](CO)NC(=O)[C@H](Cc1ccc(OC)cc1)NC(=O)[C@H](Cc1c[nH]cn1)NC(=O)[C@@H]1CCC(=O)N1	13.3 mL/min/kg	14.9 min	
CCNC(=O)[C@@H]1CCCN1C(=O)[C@H](CCCN=C(N)N)NC(=O)[C@H](CC(C)C)NC(=O)[C@@H](Cc1c[nH]c2ccccc12)NC(=O)[C@H](Cc1ccc(O)cc1)NC(=O)[C@H](CO)N(C)C(=O)[C@H](Cc1c[nH]c2ccccc12)NC(=O)[C@H](Cc1c[nH]cn1)NC(=O)CN(C)C(C)=O	28.3 mL/min/kg	55 min	> 60 min
CCNC(=O)[C@@H]1CCCN1C(=O)[C@H](CCCN=C(N)N)NC(=O)[C@H](CC(C)C)NC(=O)[C@@H](CC(C)C)NC(=O)[C@H](Cc1ccc(O)cc1)NC(=O)[C@H](CO)N(C)C(=O)[C@H](Cc1c[nH]c2ccccc12)NC(=O)[C@H](Cc1c[nH]cn1)NC(=O)[C@@H]1CCC(=O)N1 ([pGlu]HW[NMeS]Y[dL]LRP-NHEt)		> 90 min	
CCNC(=O)[C@@H]1CCCN1C(=O)[C@H](CCCN=C(N)N)NC(=O)[C@H](CC(C)C)NC(=O)[C@@H](CC(C)C)NC(=O)[C@H](Cc1ccc(O)cc1)NC(=O)[C@H](CO)NC(=O)[C@H](Cc1cccc2ccccc12)NC(=O)[C@H](Cc1c[nH]cn1)NC(=O)[C@@H]1CCC(=O)N1 ([pGlu]H[1Nal]SY[dL]LRP-NHEt)		25 min	

More lines, now with the values ahead:

clearance [1]	half-life [2]	half-life [3]	Structure (SMILES)
24 mL/min/kg	60 min	1 min	CCNC(=O)[C@@H]1CCCN1C(=O)[C@H](CCCN=C(N)N)NC(=O)[C@H](CC(C)C)NC(=O)[C@@H](CC(C)C)NC(=O)[C@H](Cc1ccc(O)cc1)NC(=O)[C@H](CO)NC(=O)[C@H](Cc1c[nH]c2ccccc12)NC(=O)[C@H](Cc1c[nH]cn1)NC(=O)CN(C)C(C)=O
	4 min		CCNC(=O)[C@@H]1CCCN1C(=O)[C@H](CCCNC(=N)N)NC(=O)[C@H](CC(C)C)NC(=O)[C@@H](CC(C)C)NC(=O)[C@H](Cc1ccc(O)cc1)NC(=O)[C@H](CO)NC(=O)[C@H](Cc1c[nH]c2ccccc12)NC(=O)[C@H](Cc1c[nH]cn1)NC(=O)[C@@H]1CCC(=O)N1
7.6 mL/min/kg	4.4 min		CCNC(=O)[C@@H]1CCCN1C(=O)[C@H](CCCN=C(N)N)NC(=O)[C@H](CC(C)C)NC(=O)[C@@H](CC(C)C)NC(=O)[C@H](Cc1ccc(O)cc1)NC(=O)[C@H](CO)NC(=O)[C@H](Cc1ccc(Cl)cc1)NC(=O)[C@H](Cc1c[nH]cn1)NC(=O)[C@@H]1CCC(=O)N1
	2.2 min		CCNC(=O)[C@@H]1CCCN1C(=O)[C@H](CCCN=C(N)N)NC(=O)[C@H](CC(C)C)NC(=O)[C@@H](CC(C)C)NC(=O)[C@H](Cc1ccc(O)cc1)NC(=O)[C@H](CO)NC(=O)[C@H](Cc1c[nH]c2ccccc12)NC(=O)[C@H](Cc1ccccc1)NC(=O)[C@@H]1CCC(=O)N1 ([pGlu]FWSY[dL]LRP-NHEt)
	10.8 min		CCNC(=O)[C@@H]1CCCN1C(=O)[C@H](CCCN=C(N)N)NC(=O)[C@H](CC(C)C)NC(=O)[C@@H](Cc1c[nH]c2ccccc12)NC(=O)[C@H](Cc1ccc(O)cc1)NC(=O)[C@H](CO)NC(=O)[C@H](Cc1c[nH]c2ccccc12)NC(=O)[C@H](Cc1ccccc1)NC(=O)[C@@H]1CCC(=O)N1 ([pGlu]FWSY[dW]LRP-NHEt)
44.4 mL/min/kg	44.4 min		CCNC(=O)[C@@H]1CCCN1C(=O)[C@H](CCCN=C(N)N)NC(=O)[C@H](CC(C)C)NC(=O)[C@@H](Cc1c[nH]c2ccccc12)NC(=O)[C@H](Cc1ccc(O)cc1)NC(=O)[C@H](CO)NC(=O)[C@H](Cc1c[nH]c2ccccc12)NC(=O)[C@H](Cc1ccccc1)N(C)C(=O)[C@@H]1CCC(=O)N1 ([pGlu][NMeF]WSY[dW]LRP-NHEt)
